Measured values published in PMC10937199 (ESMO Open, 2024).

How the values were obtained:
[1] = tested on: patients with advanced solid tumors; assay: Safety; format: in vivo, human; settings: Part B
[2] = tested on: patients with advanced solid tumors; assay: Safety; format: in vivo, human; settings: Part FE
[3] = tested on: advanced solid tumors; assay: Best overall response per RECIST version 1.1, Part A; format: in vivo, human
[4] = tested on: advanced solid tumors; assay: Best overall response per RECIST version 1.1, Part B; format: in vivo, human
[5] = Peposertib plasma pharmacokinetics, Part A; format: in vivo, human; settings: Parts A and B
[6] = tested on: advanced solid tumors; assay: Disease control by baseline PD-L1 and DNA-PK immunohistochemistry; format: in vivo, human
Outline: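 Immunohistochemistry on pretreatment archival tumor tissue; in Parts A and B, fresh samples were taken when no archival tissue was available. DNA-PK staining was scored as an H-score combining prevalence and staining intensity, then related to disease control.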

[7] = tested on: patients with advanced solid tumors; settings: Part B, 100-250 mg q.d.
[8] = tested on: DNA-PK; settings: previous studies; cited from earlier work

## COc1ccc([C@@H](O)c2cc(-c3ncnc4cc(N5CCOCC5)ccc34)c(F)cc2Cl)nn1 [Peposertib]
[1]; 100 mg q.d., all grade
  IRR: 2 (66.7) n (%)
  Immune-related AE: 0 n (%)
  Serious TEAE: 2 (66.7) n (%)
  Serious TEAE, peposertib related: 0 n (%)
  Serious TEAE, radiotherapy related: 0 n (%)
  Serious TEAE, treatment related: 1 (33.3) n (%)
  TEAE: 3 (100.0) n (%)
  TEAE, peposertib related: 2 (66.7) n (%)
  TEAE, radiotherapy related: 1 (33.3) n (%)
  TEAE, treatment related: 3 (100.0) n (%)
  TEAEs leading to death: 0 n (%)
  Treatment-related AE leading to death: 0 n (%)
[1]; 100 mg q.d., grade ≥3
  IRR: 0 n (%)
  Immune-related AE: 0 n (%)
  Serious TEAE: 2 (66.7) n (%)
  Serious TEAE, peposertib related: 0 n (%)
  Serious TEAE, radiotherapy related: 0 n (%)
  Serious TEAE, treatment related: 1 (33.3) n (%)
  TEAE: 2 (66.7) n (%)
  TEAE, peposertib related: 0 n (%)
  TEAE, radiotherapy related: 0 n (%)
  TEAE, treatment related: 1 (33.3) n (%)
  TEAEs leading to death: 0 n (%)
  Treatment-related AE leading to death: 0 n (%)
[1]; 150 mg q.d., all grade
  IRR: 1 (33.3) n (%)
  Immune-related AE: 0 n (%)
  Serious TEAE: 1 (33.3) n (%)
  Serious TEAE, peposertib related: 0 n (%)
  Serious TEAE, radiotherapy related: 0 n (%)
  Serious TEAE, treatment related: 1 (33.3) n (%)
  TEAE: 3 (100.0) n (%)
  TEAE, peposertib related: 1 (33.3) n (%)
  TEAE, radiotherapy related: 1 (33.3) n (%)
  TEAE, treatment related: 3 (100.0) n (%)
  TEAEs leading to death: 0 n (%)
  Treatment-related AE leading to death: 0 n (%)
[1]; 150 mg q.d., grade ≥3
  IRR: 0 n (%)
  Immune-related AE: 0 n (%)
  Serious TEAE: 1 (33.3) n (%)
  Serious TEAE, peposertib related: 0 n (%)
  Serious TEAE, radiotherapy related: 0 n (%)
  Serious TEAE, treatment related: 1 (33.3) n (%)
  TEAE: 2 (66.7) n (%)
  TEAE, peposertib related: 1 (33.3) n (%)
  TEAE, radiotherapy related: 1 (33.3) n (%)
  TEAE, treatment related: 2 (66.7) n (%)
  TEAEs leading to death: 0 n (%)
  Treatment-related AE leading to death: 0 n (%)
[1]; 200 mg q.d., all grade
  IRR: 2 (50.0) n (%)
  Immune-related AE: 1 (25.0) n (%)
  Serious TEAE: 1 (25.0) n (%)
  Serious TEAE, peposertib related: 0 n (%)
  Serious TEAE, radiotherapy related: 0 n (%)
  Serious TEAE, treatment related: 0 n (%)
  TEAE: 4 (100.0) n (%)
  TEAE, peposertib related: 2 (50.0) n (%)
  TEAE, radiotherapy related: 3 (75.0) n (%)
  TEAE, treatment related: 4 (100.0) n (%)
  TEAEs leading to death: 0 n (%)
  Treatment-related AE leading to death: 0 n (%)
[1]; 200 mg q.d., grade ≥3
  IRR: 0 n (%)
  Immune-related AE: 0 n (%)
  Serious TEAE: 1 (25.0) n (%)
  Serious TEAE, peposertib related: 0 n (%)
  Serious TEAE, radiotherapy related: 0 n (%)
  Serious TEAE, treatment related: 0 n (%)
  TEAE: 1 (25.0) n (%)
  TEAE, peposertib related: 0 n (%)
  TEAE, radiotherapy related: 0 n (%)
  TEAE, treatment related: 0 n (%)
  TEAEs leading to death: 0 n (%)
  Treatment-related AE leading to death: 0 n (%)
[1]; 250 mg q.d.
  Peposertib-related pneumonitis: 11.1%
  Serious TEAE: dehydration: 2/9
[1]; 250 mg q.d., all grade
  IRR: 3 (33.3) n (%)
  Immune-related AE: 2 (22.2) n (%)
  Serious TEAE: 6 (66.7) n (%)
  Serious TEAE, peposertib related: 1 (11.1) n (%)
  Serious TEAE, radiotherapy related: 1 (11.1) n (%)
  Serious TEAE, treatment related: 2 (22.2) n (%)
  TEAE: 9 (100.0) n (%)
  TEAE, peposertib related: 5 (55.6) n (%)
  TEAE, radiotherapy related: 5 (55.6) n (%)
  TEAE, treatment related: 8 (88.9) n (%)
  TEAEs leading to death: 0 n (%)
  Treatment-related AE leading to death: 0 n (%)
[1]; 250 mg q.d., grade ≥3
  IRR: 1 (11.1) n (%)
  Immune-related AE: 2 (22.2) n (%)
  Serious TEAE: 6 (66.7) n (%)
  Serious TEAE, peposertib related: 1 (11.1) n (%)
  Serious TEAE, radiotherapy related: 1 (11.1) n (%)
  Serious TEAE, treatment related: 2 (22.2) n (%)
  TEAE: 7 (77.8) n (%)
  TEAE, peposertib related: 1 (11.1) n (%)
  TEAE, radiotherapy related: 1 (11.1) n (%)
  TEAE, treatment related: 3 (33.3) n (%)
  TEAEs leading to death: 0 n (%)
  Treatment-related AE leading to death: 0 n (%)
[1]; all dose levels
  Discontinuation of all study treatments due to AEs: 6 (31.6%)
  Peposertib-related TEAE: nausea: 5 (26.3%)
  Peposertib-related TEAE: vomiting: 3 (15.8%)
[2]; 100 mg b.i.d.
  Serious TEAE: sepsis: 2/4
[2]; 100 mg b.i.d., all grade
  IRR: 1 (25.0) n (%)
  Immune-related AE: 0 n (%)
  Serious TEAE: 2 (50.0) n (%)
  Serious TEAE, peposertib related: 1 (25.0) n (%)
  Serious TEAE, treatment related: 1 (25.0) n (%)
  TEAE: 4 (100.0) n (%)
  TEAE leading to death: 1 (25.0) n (%)
  TEAE, peposertib related: 3 (75.0) n (%)
  TEAE, treatment related: 3 (75.0) n (%)
  Treatment-related AE leading to death: 0 n (%)
[2]; 100 mg b.i.d., grade ≥3
  IRR: 0 n (%)
  Immune-related AE: 0 n (%)
  Serious TEAE: 2 (50.0) n (%)
  Serious TEAE, peposertib related: 1 (25.0) n (%)
  Serious TEAE, treatment related: 1 (25.0) n (%)
  TEAE: 3 (75.0) n (%)
  TEAE leading to death: 1 (25.0) n (%)
  TEAE, peposertib related: 1 (25.0) n (%)
  TEAE, treatment related: 1 (25.0) n (%)
  Treatment-related AE leading to death: 0 n (%)
[2]; 200 mg b.i.d., all grade
  IRR: 1 (20.0) n (%)
  Immune-related AE: 2 (40.0) n (%)
  Serious TEAE: 3 (60.0) n (%)
  Serious TEAE, peposertib related: 1 (20.0) n (%)
  Serious TEAE, treatment related: 2 (40.0) n (%)
  TEAE: 5 (100.0) n (%)
  TEAE leading to death: 1 (20.0) n (%)
  TEAE, peposertib related: 5 (100.0) n (%)
  TEAE, treatment related: 5 (100.0) n (%)
  Treatment-related AE leading to death: 0 n (%)
[2]; 200 mg b.i.d., grade ≥3
  IRR: 1 (20.0) n (%)
  Immune-related AE: 2 (40.0) n (%)
  Serious TEAE: 3 (60.0) n (%)
  Serious TEAE, peposertib related: 1 (20.0) n (%)
  Serious TEAE, treatment related: 2 (40.0) n (%)
  TEAE: 4 (80.0) n (%)
  TEAE leading to death: 1 (20.0) n (%)
  TEAE, peposertib related: 3 (60.0) n (%)
  TEAE, treatment related: 4 (80.0) n (%)
  Treatment-related AE leading to death: 0 n (%)
[2]; all dose levels
  Discontinuation of all study treatments due to AEs: 4 (44.4%)
  Peposertib-related TEAE: diarrhea: 4 (44.4%)
  Peposertib-related TEAE: fatigue: 5 (55.6%)
[3]
  Patients with complete response (CR) or partial response (PR): no patients
[3]; all dose levels
  Best overall response of stable disease (SD) or non-CR/non-PD: 17.2%
[4]
  Patients with complete response (CR) or partial response (PR): no patients
[4]; all dose levels
  Best overall response of stable disease (SD) or non-CR/non-PD: 31.6%
[5]; across all dose levels after single or multiple (q.d. and b.i.d.) doses
  Peposertib exposure versus dose: generally proportional to the dose
[5]; after q.d. and b.i.d. dosing
  Accumulation: Some accumulation was observed
[6]; Part A
  Patients with SD among PD-L1+ tumors: two of seven
  Patients with SD among PD-L1− tumors: two of 17
[6]; Part B
  Patients with SD among PD-L1+ tumors: two of seven
  Patients with SD among PD-L1− tumors: three of nine
[6]; Parts A, B and FE
  Association between DNA-PK H-score and disease control: No association
[7]
  DLT: no DLT was reported
[8]
  DNA-PK inhibition: time- and concentration-dependent manner
